The source of these data is paper PMC7974029 (The Journal of Biological Chemistry, 2021).

Experiment [1] deals with T1, BtSGBP-A (Bacteroides thetaiotaomicron, UniProt A0A173VPY3).
T1 sequence (A0A173VPY3 23-515): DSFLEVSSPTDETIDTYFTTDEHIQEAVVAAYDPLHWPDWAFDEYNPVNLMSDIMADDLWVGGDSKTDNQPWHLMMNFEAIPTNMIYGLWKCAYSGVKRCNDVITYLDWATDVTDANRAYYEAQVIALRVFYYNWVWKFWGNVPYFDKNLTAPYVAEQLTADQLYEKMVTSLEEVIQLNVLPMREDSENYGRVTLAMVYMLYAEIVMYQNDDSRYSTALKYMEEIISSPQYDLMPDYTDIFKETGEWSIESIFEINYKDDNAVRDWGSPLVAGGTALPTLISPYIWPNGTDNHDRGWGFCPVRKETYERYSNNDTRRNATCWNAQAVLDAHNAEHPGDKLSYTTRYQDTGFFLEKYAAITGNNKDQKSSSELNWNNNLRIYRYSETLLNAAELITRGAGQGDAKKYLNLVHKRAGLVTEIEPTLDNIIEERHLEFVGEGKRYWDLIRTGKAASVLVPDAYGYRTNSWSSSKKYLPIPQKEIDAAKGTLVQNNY
Kind of experiment: ITC of laminarioligosaccharides with BtSGBP-A. Type of experiment: binding. The conditions noted are these: for KD: BtSGBP-A, ITC, value as given in running text. Put shortly: (§1)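 Recombinant SGBP from E. coli BL21(DE3) (IMAC, tag cleavage, SEC) at 100 μM in the cell was titrated with 1 mM laminari- or mixed-linkage gluco-oligosaccharide, all in 20 mM HEPES pH 7.0, at 25 °C. One 0.2 μl injection, then 18 × 2 μl at 150 s intervals, stirring 750 rpm. Isotherms were fitted with stoichiometry n fixed at 1.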

Experiment [2] relates to CBML-middle of BuSGBP-B. Kind of experiment: Affinity gel electrophoresis, BuSGBP-B CBML-middle domain. Type of experiment: binding, Bacteroides uniformis. The settings on record: 0.1% (w/v) polysaccharide in native gel. The procedure, abridged:
(§2)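 Native PAGE with 10% (w/v) acrylamide cast with 0.1% (w/v) polysaccharide, or water for the control gel. 6.0 μg recombinant SGBP domain (His₆-tagged, E. coli BL21(DE3), Ni-IMAC, tag removed, size-exclusion purified) and 5.0 μg BSA reference were loaded. Gels were run nondenaturing at 80 V, 3 h, room temperature, and stained with Coomassie Brilliant Blue.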

In experiment [3] the test system is BuSGBP-B. The settings on record: BuSGBP-B full length; cited from earlier work.
The subject of experiment [4] is CBML-middle domain of BtSGBP. The experiment can be described thus: Affinity gel electrophoresis, BtSGBP-B CBML-middle domain. Type of experiment: binding, Bacteroides thetaiotaomicron. The conditions noted are these: 0.1% (w/v) polysaccharide in native gel. The procedure, abridged: as §2
In experiment [5] the target is T2, BfSGBP-B (Bacteroides fluxus, UniProt F3PPH3).
T2 sequence (F3PPH3 21-290): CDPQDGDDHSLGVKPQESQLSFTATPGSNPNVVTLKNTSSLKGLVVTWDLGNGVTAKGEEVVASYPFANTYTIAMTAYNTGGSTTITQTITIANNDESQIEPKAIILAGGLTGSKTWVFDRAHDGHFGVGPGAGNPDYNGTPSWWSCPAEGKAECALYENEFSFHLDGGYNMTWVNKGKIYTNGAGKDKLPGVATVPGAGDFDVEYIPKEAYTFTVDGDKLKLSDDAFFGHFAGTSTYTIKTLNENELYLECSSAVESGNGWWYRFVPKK
The settings on record: BfSGBP-B full length; cited from earlier work.

For experiment [6], the target named is T2, BfSGBP-B. The experiment can be described thus: ITC of laminarioligosaccharides and MLG oligosaccharides with BfSGBP-B. Type of experiment: binding. The procedure, abridged:
as §1

Experiment [7] relates to CBML-distal of BuSGBP-B. The experiment can be described thus: Affinity gel electrophoresis, BuSGBP-B CBML-distal domain. The class given is binding, Bacteroides uniformis. The settings on record: 0.1% (w/v) polysaccharide in native gel. Put shortly:
as §2

Experiment [8] concerns BuSGBP-A. The conditions noted are these: cited from earlier work.

In experiment [1], `OC[C@H]1O[C@@H](O[C@@H]2[C@@H](O)[C@H](O[C@@H]3[C@@H](O)[C@H](O[C@@H]4[C@@H](O)[C@H](O[C@@H]5[C@@H](O)[C@H](O[C@H]6[C@H](O)[C@@H](CO)OC(O)[C@@H]6O)O[C@H](CO)[C@H]5O)O[C@H](CO)[C@H]4O)O[C@H](CO)[C@H]3O)O[C@H](CO)[C@H]2O)[C@H](O)[C@@H](O)[C@@H]1O` (stereo partly drawn) [Laminarihexaose] registered a Kd of 26 µM.

In the case of “mixed-linkage β(1,3)/β(1,4)-glucan [MLG]”, the “binding by affinity gel electrophoresis (AGE)” value is “exclusively responsible for the binding” in experiment [2] and “cannot bind” in experiment [4]. Further, the polysaccharide binding result in experiment [3] and in experiment [5] was “bind” throughout.

For `OC[C@H]1O[C@@H](O[C@H]2[C@H](O)[C@@H](O)[C@H](O[C@H]3[C@H](O)[C@@H](O)[C@H](O[C@H]4[C@H](O)[C@@H](CO)OC(O)[C@@H]4O)O[C@@H]3CO)O[C@@H]2CO)[C@H](O)[C@@H](O)[C@@H]1O` (stereo partly drawn) [G4G4G3G], the “binding to BfSGBP-B by ITC (in words)” value in experiment [6] is given as “binding”.

Take `OC[C@H]1O[C@@H](O[C@@H]2[C@@H](O)[C@H](O[C@@H]3[C@@H](O)[C@H](O[C@H]4[C@H](O)[C@@H](CO)OC(O)[C@@H]4O)O[C@H](CO)[C@H]3O)O[C@H](CO)[C@H]2O)[C@H](O)[C@@H](O)[C@@H]1O` (stereo partly drawn) [Laminaritetraose]: the KD result in experiment [1] is “too weak to be quantified”.

Take β(1,3)-glucan: the “binding by affinity gel electrophoresis (AGE)” value in experiment [2] and in experiment [7] was “bind” in each case. In addition, the polysaccharide binding entry in experiment [3] is reported as “bind”; in experiment [8], “does not display binding”; in experiment [5] it was “bind”.

In the case of `OC[C@H]1O[C@@H](O[C@@H]2[C@@H](O)[C@H](O[C@H]3[C@H](O)[C@@H](CO)OC(O)[C@@H]3O)O[C@H](CO)[C@H]2O)[C@H](O)[C@@H](O)[C@@H]1O` (stereo partly drawn) [Laminaritriose], in experiment [1], the KD entry was “too weak to be quantified”.

Turning to `OC[C@H]1O[C@@H](O[C@H]2[C@H](O)[C@@H](O)[C@H](O[C@H]3[C@H](O)[C@@H](CO)OC(O)[C@@H]3O)O[C@@H]2CO)[C@H](O)[C@@H](O)[C@@H]1O` (stereo partly drawn) [G4G3G], the “binding to BfSGBP-B by ITC (in words)” value in experiment [6] is on record as “binding”.

In turn, `OC[C@H]1O[C@@H](O[C@@H]2[C@@H](O)[C@H](O[C@@H]3[C@@H](O)[C@H](O[C@@H]4[C@@H](O)[C@H](O[C@H]5[C@H](O)[C@@H](CO)OC(O)[C@@H]5O)O[C@H](CO)[C@H]4O)O[C@H](CO)[C@H]3O)O[C@H](CO)[C@H]2O)[C@H](O)[C@@H](O)[C@@H]1O` (stereo partly drawn) [Laminaripentaose] displayed a Kd in experiment [1] of 210 µM.
